Measurements reported in ChEMBL document CHEMBL1139207, “Pyrroloacridine alkaloids from Plakortis quasiamphiaster: structures and bioactivity” (J Nat Prod, 2007).
Activity calls are given as the source filed them. The calls are words filed in the database; no cut-off is given here.

Tests used:
[1] = Induction of Top2-mediated catenation of DNA; assay type: functional
Saccharomyces cerevisiae [2] = assay: Inhibition of Saccharomyces cerevisiae top1delta by yeast halo assay; assay type: functional, organism-based
How it was run: (§1)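 Diploid S. cerevisiae BY4743 (top1∆ or wild type) from overnight culture seeded into YPD-H agar (YPD buffered with 25 mM HEPES, pH 7) and cooled 30 min. DMSO stocks were pin-transferred at 200 nL into the agar. Plates read by absorbance at 544 nm, growth-inhibition halo diameter measured, and top1∆ growth compared with wild type.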

Saccharomyces cerevisiae [3] = assay: Inhibition of wild type Saccharomyces cerevisiae by yeast halo assay; assay type: functional, organism-based; how it was run: as §1
[4] = Cytotoxicity against human H116 cells by disk diffusion assay; assay type: cell-based
Saccharomyces cerevisiae [5] = assay: Inhibition of Saccharomyces cerevisiae top1delta in liquid culture; assay type: functional
How it was run: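 Diploid S. cerevisiae BY4743 top1∆ and wild type grown in 100 µL liquid cultures with six 2-fold dilutions of compound alongside DMSO controls. Absorbance at 544 nm read every 30 min. Doubling time computed at each concentration and compared with the DMSO doubling time; LC50 derived.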

[6] = Cytotoxicity against human H116 cells by clonogenic assay after 168 hrs; assay type: cell-based; settings: h116, 168 h
How it was run: (§2)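 Clonogenic survival of human colon H-116 cells over a range of concentrations, exposed for 2, 24 or 168 h (168 h being continuous over the 7-day incubation). Value reported as the concentration giving 10% surviving fraction (S10), read from the concentration-response curve.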

[7] = Cytotoxicity against human H116 cells by clonogenic assay after 2 hrs; assay type: cell-based; settings: h116, 2 h; how it was run: as §2
[8] = Cytotoxicity against human H116 cells by clonogenic assay after 24 hrs; assay type: cell-based; settings: h116, 24 h; how it was run: as §2

Structure (SMILES)	Activity [1]	Activity (Saccharomyces cerevisiae [2])	Activity (Saccharomyces cerevisiae [3])	Activity [4]	LC50 (Saccharomyces cerevisiae [5]) [µM]	Activity [6] [ng/mL]	Activity [7] [µg/mL]	Activity [8] [µg/mL]
Cn1ccc2c(c1=O)C(=O)c1nccc3c1c-2nc1ccccc13	Active	–	–	–	–	–	–	–
CCC/C=C/CCCCCCCCCC[C@]1(C)OC(=O)[C@@H](CO)[C@@H]1O [AMPHIASTERIN B1]	–	inactive	inactive	Not Active	–	–	–	–
O=C1CCNC2=C1C(=O)c1[nH]cc3c1c2nc1ccccc13 [PLAKINIDINE E]	–	Toxic	Non-toxic	Not Active	33	–	–	–
CNc1c2c(c3nc4ccccc4c4c3c1N=C4)NCCC2=O [PLAKINIDINE A]	–	inactive	inactive	Active	–	150	20	1.5
CCC/C=C/CCCCCCCCCCCC[C@]1(C)OC(=O)[C@@H](CO)[C@@H]1O [AMPHIASTERIN B2]	–	inactive	inactive	Not Active	–	–	–	–
